Data as given in ChEMBL document CHEMBL1938337, “Discovery of novel, potent, and selective inhibitors of 3-phosphoinositide-dependent kinase (PDK1)” (J Med Chem, 2011).

What was measured:
[1] = biological target: T1, 3-phosphoinositide-dependent protein kinase 1 (Homo sapiens, UniProt O15530); test: Inhibition of recombinant human His-tagged PDK1 catalytic domain using Ac-Sox-PKTFCGTPEYLAPEVRREPRILSEEEQEMFRDFDYIAD-NH2 as substrate by fluorescence-based spectrophotometry
T1 sequence (O15530 whole entry): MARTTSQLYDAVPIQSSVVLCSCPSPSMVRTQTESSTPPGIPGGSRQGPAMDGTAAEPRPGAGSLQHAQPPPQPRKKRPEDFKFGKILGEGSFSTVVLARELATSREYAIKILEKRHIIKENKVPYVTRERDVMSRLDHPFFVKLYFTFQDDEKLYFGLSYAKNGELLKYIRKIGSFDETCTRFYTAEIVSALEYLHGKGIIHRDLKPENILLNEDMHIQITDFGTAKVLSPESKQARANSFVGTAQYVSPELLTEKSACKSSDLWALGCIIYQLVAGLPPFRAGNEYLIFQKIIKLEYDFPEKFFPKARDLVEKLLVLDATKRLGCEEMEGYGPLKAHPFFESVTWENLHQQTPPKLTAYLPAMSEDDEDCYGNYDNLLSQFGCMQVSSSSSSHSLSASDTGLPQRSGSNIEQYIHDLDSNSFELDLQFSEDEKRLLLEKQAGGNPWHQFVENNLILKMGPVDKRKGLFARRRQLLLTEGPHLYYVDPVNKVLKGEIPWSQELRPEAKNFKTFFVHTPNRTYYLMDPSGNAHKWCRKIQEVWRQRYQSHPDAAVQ

NCI-H460 = test: Antiproliferative activity against human H460 cells after 72 hrs by resazurin reduction assay; format: functional, cell-based; conditions: NCI-H460, 72 h
Outline: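 Cells seeded at 3,000 per well, left to adhere overnight, then given inhibitor as a 3-fold serial dilution from 0.0169 nM to 10 μM. After 72 h, 250 μg/mL resazurin was added, followed by 6 h more at 37 °C. Fluorescence was read at ex 560 / em 590 nm.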

[2] = biological target: T2, Aurora kinase A (Homo sapiens) (UniProt O14965); test: Inhibition of STK6 at 1 uM
T2 sequence (whole entry): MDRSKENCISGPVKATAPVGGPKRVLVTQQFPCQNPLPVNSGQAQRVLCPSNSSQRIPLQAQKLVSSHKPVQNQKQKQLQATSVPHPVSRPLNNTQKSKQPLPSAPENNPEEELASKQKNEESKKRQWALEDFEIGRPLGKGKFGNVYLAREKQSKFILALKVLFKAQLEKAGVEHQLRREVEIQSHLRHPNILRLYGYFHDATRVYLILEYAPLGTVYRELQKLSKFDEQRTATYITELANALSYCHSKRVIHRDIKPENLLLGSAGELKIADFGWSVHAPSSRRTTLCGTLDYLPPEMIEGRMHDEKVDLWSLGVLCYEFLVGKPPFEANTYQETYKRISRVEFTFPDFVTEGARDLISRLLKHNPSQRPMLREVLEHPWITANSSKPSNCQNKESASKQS

[3] = biological target: High affinity nerve growth factor receptor (Homo sapiens, UniProt P04629); test: Inhibition of NTRK1 at 1 uM
Sequence of High affinity nerve growth factor receptor (P04629 33-796 limits assumed): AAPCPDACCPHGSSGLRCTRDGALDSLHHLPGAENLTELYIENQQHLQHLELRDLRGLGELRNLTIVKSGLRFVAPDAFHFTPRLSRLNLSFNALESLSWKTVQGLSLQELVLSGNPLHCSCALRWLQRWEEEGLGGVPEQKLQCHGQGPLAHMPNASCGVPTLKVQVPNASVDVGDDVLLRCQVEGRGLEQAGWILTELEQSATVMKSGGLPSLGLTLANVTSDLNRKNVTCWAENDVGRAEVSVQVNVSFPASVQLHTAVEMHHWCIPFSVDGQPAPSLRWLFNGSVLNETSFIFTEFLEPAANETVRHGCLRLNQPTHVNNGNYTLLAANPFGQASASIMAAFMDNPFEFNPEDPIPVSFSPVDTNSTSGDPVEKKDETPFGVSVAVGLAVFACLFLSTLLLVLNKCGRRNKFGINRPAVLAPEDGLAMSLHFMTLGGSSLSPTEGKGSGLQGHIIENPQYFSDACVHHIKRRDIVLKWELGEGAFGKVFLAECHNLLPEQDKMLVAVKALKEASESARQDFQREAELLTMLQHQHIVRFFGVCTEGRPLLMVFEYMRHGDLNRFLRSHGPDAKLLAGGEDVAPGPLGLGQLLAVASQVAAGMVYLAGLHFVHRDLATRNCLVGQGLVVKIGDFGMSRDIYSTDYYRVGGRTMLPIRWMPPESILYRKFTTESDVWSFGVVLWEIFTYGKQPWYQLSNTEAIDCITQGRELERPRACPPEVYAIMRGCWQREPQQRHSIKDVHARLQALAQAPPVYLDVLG

[4] = biological target: Vascular endothelial growth factor receptor 2 (Homo sapiens) (UniProt P35968); test: Inhibition of KDR at 1 uM
[5] = biological target: Serine/threonine-protein kinase pim-2 (Homo sapiens) (UniProt Q9P1W9); test: Inhibition of PIM2 at 1 uM
Sequence of Serine/threonine-protein kinase pim-2 (Homo sapiens) (Q9P1W9 whole entry, looked up, canonical isoform): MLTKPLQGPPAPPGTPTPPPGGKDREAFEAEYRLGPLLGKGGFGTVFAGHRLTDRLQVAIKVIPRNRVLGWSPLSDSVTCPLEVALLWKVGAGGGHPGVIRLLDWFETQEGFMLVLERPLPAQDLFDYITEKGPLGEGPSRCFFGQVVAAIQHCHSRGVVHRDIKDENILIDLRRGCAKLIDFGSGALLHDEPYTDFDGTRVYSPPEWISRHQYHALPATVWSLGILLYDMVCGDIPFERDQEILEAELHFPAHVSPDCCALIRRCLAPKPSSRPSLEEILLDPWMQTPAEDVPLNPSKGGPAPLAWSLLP

[6] = biological target: Casein kinase I isoform alpha (Homo sapiens) (UniProt P48729); test: Inhibition of CSNK1A1 at 1 uM
Sequence of Casein kinase I isoform alpha (Homo sapiens) (P48729 2-337 limits assumed): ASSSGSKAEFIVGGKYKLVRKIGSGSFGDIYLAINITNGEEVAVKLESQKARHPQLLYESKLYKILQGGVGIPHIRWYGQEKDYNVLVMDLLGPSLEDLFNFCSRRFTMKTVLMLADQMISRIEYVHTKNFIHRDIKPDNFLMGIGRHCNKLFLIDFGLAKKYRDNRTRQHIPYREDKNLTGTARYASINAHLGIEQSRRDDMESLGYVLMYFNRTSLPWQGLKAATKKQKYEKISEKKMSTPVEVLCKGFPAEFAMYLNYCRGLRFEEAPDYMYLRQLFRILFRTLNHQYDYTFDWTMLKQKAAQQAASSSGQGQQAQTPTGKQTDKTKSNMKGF

[7] = biological target: Mitogen-activated protein kinase 1 (Homo sapiens) (UniProt P28482); test: Inhibition of MAPK1 at 1 uM
Sequence of Mitogen-activated protein kinase 1 (Homo sapiens) (P28482 whole entry): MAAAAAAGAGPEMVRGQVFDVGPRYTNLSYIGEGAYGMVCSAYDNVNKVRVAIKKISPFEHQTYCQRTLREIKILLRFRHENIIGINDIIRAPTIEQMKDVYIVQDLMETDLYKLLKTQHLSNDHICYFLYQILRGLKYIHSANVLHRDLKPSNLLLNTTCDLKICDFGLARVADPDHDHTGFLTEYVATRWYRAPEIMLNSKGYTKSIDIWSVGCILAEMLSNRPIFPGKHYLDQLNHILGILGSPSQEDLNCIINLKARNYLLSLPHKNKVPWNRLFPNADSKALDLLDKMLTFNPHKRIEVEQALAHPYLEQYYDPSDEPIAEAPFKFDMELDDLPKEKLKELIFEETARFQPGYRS

[8] = biological target: Casein kinase II subunit alpha' (Homo sapiens) (UniProt P19784); test: Inhibition of CSNK2A2 at 1 uM
Sequence of Casein kinase II subunit alpha' (Homo sapiens) (P19784 whole entry, looked up): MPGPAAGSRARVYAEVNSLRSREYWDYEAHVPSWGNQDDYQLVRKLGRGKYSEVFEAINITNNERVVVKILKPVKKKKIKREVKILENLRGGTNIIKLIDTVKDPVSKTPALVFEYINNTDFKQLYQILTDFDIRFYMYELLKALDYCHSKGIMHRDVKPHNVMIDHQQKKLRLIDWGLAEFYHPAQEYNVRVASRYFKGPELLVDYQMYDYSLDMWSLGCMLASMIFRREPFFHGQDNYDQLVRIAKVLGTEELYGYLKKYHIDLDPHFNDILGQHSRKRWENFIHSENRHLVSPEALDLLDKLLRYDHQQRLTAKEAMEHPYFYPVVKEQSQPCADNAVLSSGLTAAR

[9] = biological target: Insulin receptor (Homo sapiens) (UniProt P06213); test: Inhibition of INSR at 1 uM
Sequence of Insulin receptor (Homo sapiens) (P06213 28-758 limits assumed): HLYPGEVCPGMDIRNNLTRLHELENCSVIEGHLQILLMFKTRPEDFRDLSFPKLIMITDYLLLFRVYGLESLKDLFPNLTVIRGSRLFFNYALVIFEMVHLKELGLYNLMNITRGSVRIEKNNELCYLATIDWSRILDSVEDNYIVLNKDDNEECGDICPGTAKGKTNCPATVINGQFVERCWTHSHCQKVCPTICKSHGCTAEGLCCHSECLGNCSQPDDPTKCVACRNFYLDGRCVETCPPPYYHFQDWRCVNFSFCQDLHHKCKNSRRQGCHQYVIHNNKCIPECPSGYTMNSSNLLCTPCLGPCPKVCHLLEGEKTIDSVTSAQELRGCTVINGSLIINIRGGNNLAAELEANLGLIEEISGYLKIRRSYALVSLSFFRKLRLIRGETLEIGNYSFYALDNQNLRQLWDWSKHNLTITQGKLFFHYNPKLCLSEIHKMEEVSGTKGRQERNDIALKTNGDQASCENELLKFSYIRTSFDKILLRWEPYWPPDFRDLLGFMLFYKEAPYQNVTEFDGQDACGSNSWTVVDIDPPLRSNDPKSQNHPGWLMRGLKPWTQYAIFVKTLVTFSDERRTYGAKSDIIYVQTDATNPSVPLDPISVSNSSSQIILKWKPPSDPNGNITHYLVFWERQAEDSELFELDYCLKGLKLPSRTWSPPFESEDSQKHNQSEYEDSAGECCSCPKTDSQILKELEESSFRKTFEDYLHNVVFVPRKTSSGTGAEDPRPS
Sequence of Insulin receptor (Homo sapiens) (P06213 763-1382 limits assumed): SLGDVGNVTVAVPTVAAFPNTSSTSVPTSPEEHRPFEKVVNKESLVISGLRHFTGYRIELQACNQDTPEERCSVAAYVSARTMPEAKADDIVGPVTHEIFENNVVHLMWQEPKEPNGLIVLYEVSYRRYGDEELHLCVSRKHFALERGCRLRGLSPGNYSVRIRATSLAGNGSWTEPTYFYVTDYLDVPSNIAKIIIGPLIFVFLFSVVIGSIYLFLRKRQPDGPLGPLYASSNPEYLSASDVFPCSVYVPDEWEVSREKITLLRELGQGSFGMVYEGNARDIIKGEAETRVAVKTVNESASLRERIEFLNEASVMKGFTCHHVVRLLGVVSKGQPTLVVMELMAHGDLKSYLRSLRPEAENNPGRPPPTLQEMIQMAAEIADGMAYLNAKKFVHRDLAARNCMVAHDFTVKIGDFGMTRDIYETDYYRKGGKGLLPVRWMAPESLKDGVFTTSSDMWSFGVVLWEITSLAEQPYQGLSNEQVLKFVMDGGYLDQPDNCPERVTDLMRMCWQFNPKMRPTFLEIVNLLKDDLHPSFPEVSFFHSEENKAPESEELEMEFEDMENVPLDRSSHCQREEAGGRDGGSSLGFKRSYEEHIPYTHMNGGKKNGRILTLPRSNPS

[10] = biological target: T3, Serine/threonine-protein kinase TAO2 (Homo sapiens) (UniProt Q9UL54); test: Inhibition of TAOK2 at 1 uM
T3 sequence (whole entry): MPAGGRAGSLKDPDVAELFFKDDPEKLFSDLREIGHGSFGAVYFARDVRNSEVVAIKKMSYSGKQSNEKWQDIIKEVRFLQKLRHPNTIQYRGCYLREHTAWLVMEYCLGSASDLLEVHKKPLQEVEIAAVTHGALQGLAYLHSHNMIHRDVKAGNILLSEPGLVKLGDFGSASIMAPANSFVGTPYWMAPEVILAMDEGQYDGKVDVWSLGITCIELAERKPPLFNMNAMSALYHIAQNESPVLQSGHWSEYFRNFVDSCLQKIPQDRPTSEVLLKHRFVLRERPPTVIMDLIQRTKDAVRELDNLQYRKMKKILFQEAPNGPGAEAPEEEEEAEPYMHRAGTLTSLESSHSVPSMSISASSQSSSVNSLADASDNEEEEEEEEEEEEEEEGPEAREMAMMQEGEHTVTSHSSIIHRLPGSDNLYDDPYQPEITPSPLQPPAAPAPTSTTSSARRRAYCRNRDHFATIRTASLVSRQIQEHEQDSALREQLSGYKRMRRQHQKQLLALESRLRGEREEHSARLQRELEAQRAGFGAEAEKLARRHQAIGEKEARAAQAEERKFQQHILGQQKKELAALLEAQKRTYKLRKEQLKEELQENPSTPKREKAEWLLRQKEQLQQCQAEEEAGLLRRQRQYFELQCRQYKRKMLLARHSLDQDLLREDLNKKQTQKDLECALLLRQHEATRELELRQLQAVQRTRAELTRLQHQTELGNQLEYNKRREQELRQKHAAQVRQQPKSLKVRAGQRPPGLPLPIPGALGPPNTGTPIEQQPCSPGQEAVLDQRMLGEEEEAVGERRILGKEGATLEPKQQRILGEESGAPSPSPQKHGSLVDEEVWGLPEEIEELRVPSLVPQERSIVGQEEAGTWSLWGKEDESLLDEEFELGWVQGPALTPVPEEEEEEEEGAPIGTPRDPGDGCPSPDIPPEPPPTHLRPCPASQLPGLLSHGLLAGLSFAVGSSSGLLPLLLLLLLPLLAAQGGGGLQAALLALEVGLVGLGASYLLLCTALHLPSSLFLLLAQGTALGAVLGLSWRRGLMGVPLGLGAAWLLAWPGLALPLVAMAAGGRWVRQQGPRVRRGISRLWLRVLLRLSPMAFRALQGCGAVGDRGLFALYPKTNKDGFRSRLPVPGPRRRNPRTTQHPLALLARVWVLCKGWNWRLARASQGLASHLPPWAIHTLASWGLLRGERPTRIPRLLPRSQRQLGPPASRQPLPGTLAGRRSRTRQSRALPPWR

[11] = biological target: Serine/threonine-protein kinase MARK1 (Homo sapiens, UniProt Q9P0L2); test: Inhibition of MARK1
Sequence of Serine/threonine-protein kinase MARK1 (Q9P0L2 whole entry): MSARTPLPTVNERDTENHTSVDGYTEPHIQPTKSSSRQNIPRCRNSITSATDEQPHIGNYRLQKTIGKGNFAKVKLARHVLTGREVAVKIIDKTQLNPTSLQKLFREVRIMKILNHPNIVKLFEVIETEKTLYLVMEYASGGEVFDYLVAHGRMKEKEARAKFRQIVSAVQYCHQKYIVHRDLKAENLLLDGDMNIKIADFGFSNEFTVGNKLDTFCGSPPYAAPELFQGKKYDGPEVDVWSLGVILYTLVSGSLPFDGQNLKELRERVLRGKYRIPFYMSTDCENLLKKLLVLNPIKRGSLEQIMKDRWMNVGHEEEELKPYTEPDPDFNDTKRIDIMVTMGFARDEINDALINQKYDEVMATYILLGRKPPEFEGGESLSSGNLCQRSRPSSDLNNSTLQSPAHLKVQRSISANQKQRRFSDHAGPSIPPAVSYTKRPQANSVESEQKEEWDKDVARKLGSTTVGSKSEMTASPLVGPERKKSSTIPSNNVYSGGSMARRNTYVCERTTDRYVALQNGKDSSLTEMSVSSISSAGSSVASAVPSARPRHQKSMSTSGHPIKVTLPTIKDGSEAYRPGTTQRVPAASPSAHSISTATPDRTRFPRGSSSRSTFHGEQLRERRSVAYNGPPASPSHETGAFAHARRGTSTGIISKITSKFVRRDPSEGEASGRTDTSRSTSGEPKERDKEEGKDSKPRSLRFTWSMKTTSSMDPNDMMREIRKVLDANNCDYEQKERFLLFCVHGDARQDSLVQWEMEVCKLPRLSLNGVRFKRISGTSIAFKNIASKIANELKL

| Compound | Ki [1] [nM] | EC50 (NCI-H460) [nM] | inhibition [2] [%] | inhibition [3] [%] | inhibition [4] [%] | inhibition [5] [%] | inhibition [6] [%] | inhibition [7] [%] | inhibition [8] [%] | inhibition [9] [%] | inhibition [10] [%] | IC50 [11] [nM] |
| --- | --- | --- | --- | --- | --- | --- | --- | --- | --- | --- | --- | --- |
| CC(=O)N1CC[C@@H](Nc2cncc(C(=O)c3cn(C(C)C)c4ncnc(N)c34)n2)[C@H]1c1ccc(F)cc1 | 1.4 | 1900 | 80 | 63 | 51 | 7 | 4 | -4 | 8 | 3 | 4 | 590 |
| CC(=O)N1CC[C@@H](Nc2cncc(C(=O)c3cn(C(C)C)c4ncnc(N)c34)n2)[C@H]1c1ccccc1 | 1.4 | 1700 | 54 | 59 | 34 | -2 | 7 | 3 | 2 | 4 | -5 | 1300 |
| CC(C)n1cc(C(=O)c2cncc(N[C@@H]3CCN(C=O)[C@@H]3c3ccc(F)cc3)n2)c2c(N)ncnc21 | 0.7 | 700 | 81 | 74 | 49 | 9 | 7 | 5 | 4 | 4 | -1 | 110 |
